Published values pooled from the literature.
Compare with care: the assays were run in different laboratories.
Observed: cell growth or viability

| SMILES | cell line | technique | concentration | time | measurement | result |
| --- | --- | --- | --- | --- | --- | --- |
| c1cc(CN2CCCNCCNCCCNCC2)ccc1CN1CCCNCCNCCCNCC1 | TZM-bl |  |  |  | CC50 | > 1 µM |
| C[C@H]1[C@H](C)CC[C@]2(C(=O)O)CC[C@]3(C)C(=CC[C@@H]4[C@@]5(C)CC[C@H](O)C(C)(C)[C@@H]5CC[C@]43C)[C@H]12 | WS1 |  |  | 48 h | IC50 | 14 µM |
| COC(=O)[C@]1(O)C[C@@H](O)[C@@H](O)[C@H](OC(=O)/C=C/c2ccc(O)c(O)c2)C1 | HEp-2 | WST-1 |  |  | IC50 | 21.2 µM |
| CCCCCCCCCCCCCCCCOP(=O)([O-])OCC[N+](C)(C)C | THP-1 |  |  | 72 h | CC50 | > 40 µM |
| CC(=O)O[C@@H]1c2c(ccc3ccc(=O)oc23)OC(C)(C)[C@@H]1OC(=O)C1(C)OC1C (stereo partly drawn) | HEp-2 | WST-1 |  |  | IC50 | 36.4 µM |
| COc1cccc2c1C(=O)c1c(O)c3c(c(O)c1C2=O)C[C@@](O)(C(=O)CO)C[C@@H]3O[C@H]1C[C@H](N)[C@H](O)[C@H](C)O1 | MCF7 | MTT | 25 µM | 48 h | viability | 16% |
| C[C@@H]1[C@H](O)[C@@H](C)/C=C/C=C/C=C/C=C/C=C/C=C/C=C/[C@H](O[C@@H]2O[C@H](C)[C@@H](O)[C@H](N)[C@@H]2O)C[C@@H]2O[C@](O)(C[C@@H](O)C[C@@H](O)[C@H](O)CC[C@@H](O)C[C@@H](O)CC(=O)O[C@H]1C)C[C@H](O)[C@H]2C(=O)O | THP-1 | MTT |  | 72 h | CC50 | 3.6 µM |
| C/C=C(/C)C(=O)O[C@@H]1[C@H](OC(C)=O)c2c(ccc3ccc(=O)oc23)OC1(C)C | HEp-2 | WST-1 |  |  | IC50 | 53.5 µM |
| O=[N+]([O-])c1ccc(-c2nc3cc(Cl)ccc3[nH]2)o1 | HEp-2 | resazurin |  | 72 h | CC50 | 5 µM |
| Cc1nc(C(CN)NC(=O)C(=O)Nc2ccc3c(c2)OCO3)sc1CO (stereo not drawn) | TZM-bl | MTS |  | 72 h | CC50 | ≥ 750 µM |
| O=c1oc2c(O)c(O)cc3c(=O)oc4c(O)c(O)cc1c4c23 | TZM-bl | MTT |  | 48 h | CC50 | 469 µg/mL |
| CC(=O)OC1c2c(ccc3ccc(=O)oc23)OC(C)(C)C1OC(=O)C(C)(O)C(C)O (stereo not drawn) | HEp-2 | WST-1 |  |  | IC50 | 11.3 µM |
| O=[N+]([O-])c1ccc(-c2nc3cc(F)ccc3[nH]2)o1 | HEp-2 | resazurin |  | 72 h | CC50 | 3.1 µM |
| C[C@@H]1O[C@@H](OC[C@H]2O[C@@H](Oc3c(-c4ccc(O)c(O)c4)oc4cc(O)cc(O)c4c3=O)[C@H](O)[C@@H](O)[C@@H]2O)[C@H](O)[C@H](O)[C@H]1O | TZM-bl | MTT |  | 48 h | CC50 | > 250 µg/mL |
| C=C(C)[C@H](CCC(C)(C)O)Cc1c(O)cc(OC)c2c1O[C@H](c1ccc(O)cc1O)CC2=O | MCF7 | MTT |  | 48 h | IC50 | > 100 µM |
